Measurements as given in ChEMBL document CHEMBL2177040, “Down-regulation of the human VEGF gene expression by perylene monoimide derivatives” (Bioorg Med Chem Lett, 2012).
pIC50: −log10 of the molar value. Calls of active or inactive are those of the source. The rule behind the calls is not given here.

Key:
Nucleic Acid [1] = experiment: Binding affinity to Bcl2 quadruplex DNA in human A549 cells assessed as downregulation of Bcl2 mRNA expression in human A549 cells after 24 hrs by semi-quantitative RT-PCR analysis; format: cell-based
Nucleic Acid [2] = experiment: Binding affinity to VEGF quadruplex DNA in human A549 cells assessed as downregulation of VEGF mRNA expression after 24 hrs by semi-quantitative RT-PCR analysis; format: cell-based
How it was run: (§1)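 A549 cells (3.0 × 10^5) exposed to a range of compound concentrations for 24 h; total RNA reverse-transcribed and cDNA amplified with gene-specific primers at a cycle number chosen per gene for linear signal. VEGF bands quantified by densitometry, normalized to GAPDH; three separate experiments.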

Nucleic Acid [3] = experiment: Binding affinity to VEGF VT-66-G-quadruplex DNA after 30 mins by DNA polymerase stop assay; format: nucleic-acid assay
How it was run: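 Polymerase stop: compound (twofold dilution) with template VT-66 (100 nM) and FAM-labelled primer P16 (100 nM) in 10 mM Tris-HCl pH 7.4, denatured 95 °C 5 min, slow-cooled to 37 °C. Extension started with dNTPs, 3 mM MgCl2 and Klenow fragment (1 unit), 37 °C 30 min. Resolved on 12% denaturing PAGE; stopped/(stopped+full-length) ratio plotted against concentration.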

Nucleic Acid [4] = experiment: Binding affinity to VEGF quadruplex DNA in human MCF7 cells assessed as downregulation of VEGF mRNA expression at 0.75 to 6 uM after 24 hrs by semi-quantitative RT-PCR analysis; format: cell-based
A549 [5] = experiment: Downregulation of Max mRNA expression in human A549 cells at 0.75 to 6 uM after 24 hrs by semi-quantitative RT-PCR analysis; format: functional, cell-based
A549 [6] = experiment: Downregulation of GAPDH mRNA expression in human A549 cells at 0.75 to 6 uM after 24 hrs by semi-quantitative RT-PCR analysis; format: functional, cell-based
How it was run: (§2)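 A549 cells (3.0 × 10^5) treated 24 h at graded compound concentrations; RNA reverse-transcribed and GAPDH cDNA amplified by gene-specific PCR at a cycle number chosen for linear signal, with band intensity by semi-quantitative gel read-out.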

A549 [7] = experiment: Cytotoxicity against human A549 cells assessed as cell viability after 72 hrs by SRB assay; format: functional, cell-based; conditions: A549, 72 h
How it was run: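 Sulforhodamine B colorimetric assay on A549 cells. IC50 derived from the concentration versus percent growth inhibition curve. Mean ± standard deviation of three independent experiments, each in triplicate.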

MCF7 = experiment: Cytotoxicity against human MCF7 cells assessed as cell viability after 72 hrs by SRB assay; format: functional, cell-based; conditions: MCF7, 72 h
Nucleic Acid [8] = experiment: Binding affinity to c-Myc quadruplex DNA in human A549 cells assessed as downregulation of c-Myc mRNA expression after 24 hrs by semi-quantitative RT-PCR analysis; format: cell-based
Nucleic Acid [9] = experiment: Binding affinity to VEGF quadruplex DNA in human A549 cells assessed as downregulation of VEGF121 mRNA expression after 24 hrs by semi-quantitative RT-PCR analysis; format: cell-based; how it was run: as §1
Nucleic Acid [10] = experiment: Binding affinity to VEGF quadruplex DNA in human HeLa cells assessed as downregulation of VEGF mRNA expression at 0.75 to 6 uM after 24 hrs by semi-quantitative RT-PCR analysis; format: cell-based
HCT-15 = experiment: Cytotoxicity against human HCT15 cells assessed as cell viability after 72 hrs by SRB assay; format: functional, cell-based; conditions: HCT-15, 72 h
Nucleic Acid [11] = experiment: Binding affinity to VEGF quadruplex DNA at 40 uM after 1 to 72 hrs by spectroscopic analysis; format: nucleic-acid assay
How it was run: (§3)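 Visible absorbance spectra of compound (40 µM) in 10 mM Tris-HCl pH 7.4 with 100 mM KCl, without DNA, with preformed VEGF quadruplex (20 µM V32G), or with salmon sperm duplex DNA matched in absorbance to the quadruplex; recorded at 0, 8 and 72 h incubation.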

Nucleic Acid [12] = experiment: Binding affinity to VEGF quadruplex DNA in human HCT15 cells assessed as downregulation of VEGF mRNA expression at 0.75 to 6 uM after 24 hrs by semi-quantitative RT-PCR analysis; format: cell-based; conditions: HCT-15
[13] = Solubility of the compound in Tris-HCl buffer at 40 uM at pH 7.4 after 72 hrs by spectroscopic analysis in absence of DNA; format: physicochemical; conditions: pH 7.4, 72 h; how it was run: as §3
Nucleic Acid [14] = experiment: Binding affinity to VEGF quadruplex DNA in human A549 cells assessed as downregulation of VEGF protein level after 24 hrs by Western blot analysis; format: cell-based
How it was run: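 A549 cells (3.0 × 10^5) treated with a range of compound concentrations for 24 h; lysate proteins separated by SDS-PAGE and blotted with rabbit polyclonal anti-VEGF, detected with HRP-conjugated goat anti-rabbit IgG.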

[15] = Solubility of the compound in Tris-HCl buffer at 40 uM at pH 7.4 after 1 to 72 hrs by spectroscopic analysis in presence of salmon sperm DNA duplex; format: physicochemical; conditions: pH 7.4, 40 µM; how it was run: as §3
Nucleic Acid [16] = experiment: Binding affinity to VEGF quadruplex DNA in human A549 cells assessed as downregulation of VEGF165 mRNA expression after 24 hrs by semi-quantitative RT-PCR analysis; format: cell-based; how it was run: as §1
[17] = Solubility of the compound in Tris-HCl buffer at 40 uM at pH 7.4 after 1 to 72 hrs by spectroscopic analysis in presence of VEGF quadruplex; format: physicochemical; conditions: pH 7.4, 40 µM; how it was run: as §3
HeLa = experiment: Cytotoxicity against human HeLa cells assessed as cell viability after 72 hrs by SRB assay; format: functional, cell-based
A549 [18] = experiment: Downregulation of COX2 mRNA expression in human A549 cells at 0.75 to 6 uM after 24 hrs by semi-quantitative RT-PCR analysis; format: functional, cell-based
Nucleic Acid [19] = experiment: Binding affinity to VEGF V32G-G-quadruplex DNA after 10 hrs by polyacrylamide electrophoresis; format: nucleic-acid assay
How it was run: (§4)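 Duplex/G-quadruplex competition: FAM-labelled G-rich strand V32G (2 µM) plus complementary C-rich strand (2 µM) with twofold-diluted compound in Tris-HCl pH 7.4, 100 mM KCl; denatured 95 °C 5 min, slow-cooled to 55 °C and held 10 h, then rapidly cooled to 4 °C. Products resolved on 16% native PAGE containing 50 mM KCl (4 °C, 350 V, 10 h); duplex vs monomeric quadruplex bands imaged.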

[20] = Inhibition of DNA polymerase at > 1 uM
How it was run: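 Klenow polymerase stop assay. Template VT-66 (100 nM) and FAM-primer P16 (100 nM) with twofold-diluted compound in 10 mM Tris-HCl pH 7.4, denatured 95 °C 5 min, slow-cooled to 37 °C. Extension started with dNTPs, 3 mM MgCl2 and Klenow fragment (1 unit), 37 °C 30 min. Products on 12% denaturing PAGE; stopped/total extended ratio plotted.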

Nucleic Acid [21] = experiment: Binding affinity to VEGF quadruplex DNA in human A549 cells assessed as downregulation of VEGF121 mRNA expression at 50 uM after 24 hrs by semi-quantitative RT-PCR analysis; format: cell-based
How it was run: (§5)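 A549 cells (3.0 × 10^5) treated 24 h. Total RNA extracted and reverse-transcribed; cDNA amplified with gene-specific primers, with cycle number set so that product intensity tracks cDNA amount. Both VEGF bands quantified by scan densitometry and normalised to GAPDH; three separate experiments.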

Nucleic Acid [22] = experiment: Binding affinity to VEGF quadruplex DNA in human A549 cells assessed as downregulation of VEGF protein level at 0.2 to 2.8 uM after 24 hrs by Western blot analysis; format: cell-based
How it was run: (§6)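 A549 cells (3.0 × 10^5) exposed to a range of compound concentrations for 24 h. Lysate proteins separated by SDS-PAGE and blotted with rabbit polyclonal VEGF antibody, then HRP-conjugated goat anti-rabbit IgG. Top concentrations chosen from cytotoxicity data.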

Nucleic Acid [23] = experiment: Binding affinity to VEGF quadruplex DNA in human A549 cells assessed as downregulation of VEGF protein level at 3.1 to 50 uM after 24 hrs by Western blot analysis; format: cell-based; how it was run: as §6
Nucleic Acid [24] = experiment: Binding affinity to VEGF quadruplex DNA in human A549 cells assessed as downregulation of VEGF165 mRNA expression at 50 uM after 24 hrs by semi-quantitative RT-PCR analysis; format: cell-based; how it was run: as §5
Nucleic Acid [25] = experiment: Binding affinity to VEGF V32G-double stranded DNA at 1 to 32 uM after 10 hrs by polyacrylamide electrophoresis; format: nucleic-acid assay
How it was run: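 FAM-labeled VEGF G-rich strand (V32G, 2 µM) plus complementary C-rich strand (2 µM) with twofold-diluted compound in Tris-HCl pH 7.4, 100 mM KCl. Denatured 95 °C 5 min, slow-cooled to 55 °C, held 10 h, then rapidly cooled to 4 °C. Separated on 16% native PAGE with 50 mM KCl (4 °C, 350 V, 10 h); duplex vs monomeric quadruplex bands imaged.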

A549 [26] = experiment: Downregulation of COX2 mRNA expression in human A549 cells at 3 to 24 uM after 24 hrs by semi-quantitative RT-PCR analysis; format: functional, cell-based
[27] = Solubility of the compound in Tris-HCl buffer at 40 uM at pH 7.4 after 1 to 72 hrs by spectroscopic analysis in absence of DNA; format: physicochemical; conditions: pH 7.4, 40 µM
How it was run: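 Compound at 40 µM in 10 mM Tris-HCl pH 7.4 with 100 mM KCl, without DNA. Visible absorbance spectra recorded at 0, 8 and 72 h.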

Nucleic Acid [28] = experiment: Binding affinity to VEGF V32G-G-quadruplex DNA at 1 to 32 uM after 10 hrs by polyacrylamide electrophoresis; format: nucleic-acid assay; how it was run: as §4
A549 [29] = experiment: Downregulation of GAPDH mRNA expression in human A549 cells at 3 to 24 uM after 24 hrs by semi-quantitative RT-PCR analysis; format: functional, cell-based; how it was run: as §2
A549 [30] = experiment: Downregulation of Max mRNA expression in human A549 cells at 3 to 24 uM after 24 hrs by semi-quantitative RT-PCR analysis; format: functional, cell-based

| solubility [15] | solubility [17] | SMILES | Activity (Nucleic Acid [1]) | Activity (Nucleic Acid [2]) | Activity (Nucleic Acid [3]) | Activity (A549 [5]) | Activity (A549 [6]) | pIC50 (A549 [7]) | Activity (Nucleic Acid [8]) | Activity (Nucleic Acid [9]) | Activity (Nucleic Acid [11]) | Activity (Nucleic Acid [14]) | Activity (Nucleic Acid [16]) | Activity (A549 [18]) | Activity (Nucleic Acid [22]) | Activity (Nucleic Acid [23]) | solubility [27] | Activity (Nucleic Acid [28]) | other results |
| --- | --- | --- | --- | --- | --- | --- | --- | --- | --- | --- | --- | --- | --- | --- | --- | --- | --- | --- | --- |
| soluble | soluble | CCN(CC)CCN1C(=O)c2ccc3c4cccc5c(N6CCNCC6)ccc(c6ccc(c2c36)C1=O)c54 | Dose-dependent effect | Dose-dependent effect | Dose-dependent effect | inactive | inactive | 5.40 | Dose-dependent effect | Dose-dependent effect | inactive | Dose-dependent effect | Dose-dependent effect | inactive |  |  |  |  | Activity (Nucleic Acid [4]): Active; pIC50 (MCF7): 5.26; Activity (Nucleic Acid [10]): Active; pIC50 (HCT-15): 5.33; Activity (Nucleic Acid [12]): Active; solubility [13]: soluble; pIC50 (HeLa): 5.52; Activity (Nucleic Acid [19]): Active |
|  |  | C[n+]1ccc(-c2c3nc(c(-c4cc[n+](C)cc4)c4ccc([nH]4)c(-c4cc[n+](C)cc4)c4ccc([nH]4)c(-c4cc[n+](C)cc4)c4nc2C=C4)C=C3)cc1 [TMPYP4] |  |  | Dose-dependent effect |  |  | 4.37 |  |  |  |  |  |  | inactive | inactive |  |  | inhibition [20]: Active; Activity (Nucleic Acid [21]): inactive; Activity (Nucleic Acid [24]): inactive; Activity (Nucleic Acid [25]): Active |
| soluble | soluble | CC[N+](C)(CC)CCN1C(=O)c2ccc3c4cccc5cccc(c6ccc(c2c36)C1=O)c54.Cc1ccc(S(=O)(=O)[O-])cc1 | Dose-dependent effect | Dose-dependent effect | Dose-dependent effect | inactive | inactive | 5.49 | Dose-dependent effect | Dose-dependent effect |  |  | Dose-dependent effect | inactive | inactive | inactive | Insoluble | Active |  |

| SMILES | solubility [15] | solubility [17] | Activity (Nucleic Acid [1]) | Activity (Nucleic Acid [2]) | Activity (Nucleic Acid [3]) | Activity (A549 [5]) | Activity (A549 [6]) | pIC50 (A549 [7]) | Activity (Nucleic Acid [8]) | Activity (Nucleic Acid [9]) | Activity (Nucleic Acid [11]) | Activity (Nucleic Acid [14]) | Activity (Nucleic Acid [16]) | Activity (A549 [18]) | Activity (Nucleic Acid [22]) | Activity (Nucleic Acid [23]) | solubility [27] | Activity (Nucleic Acid [28]) | other results |
| --- | --- | --- | --- | --- | --- | --- | --- | --- | --- | --- | --- | --- | --- | --- | --- | --- | --- | --- | --- |
| O=C1c2ccc3c4ccc5c6c(ccc(c7ccc(c2c37)C(=O)N1CCN1CCCCC1)c64)C(=O)N(CCN1CCCCC1)C5=O | soluble | soluble | Dose-dependent effect | Dose-dependent effect | Dose-dependent effect |  |  | 4.28 | Dose-dependent effect | Dose-dependent effect | Active | Dose-dependent effect | Dose-dependent effect |  |  |  | Insoluble | Active | Activity (A549 [26]): inactive; Activity (A549 [29]): inactive; Activity (A549 [30]): inactive |
